procasp7 counter: activates human procaspase-7, counter-screen for procaspase-3 activators; 330,000 tested, 0.093% active; AID 463210; recombinant procaspase-7, Ac-DEVD-pNA absorbance 405 nm; D23A/D198A/D206A triple mutant, cannot self-cleave; scale: DMSO 0, 5 µM enzyme 100; activation, % at 8.5 µM;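 active means percent activation above the screen-wide mean plus 3 SD, cut at about 25% in these data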
Target sequence (P55210 whole entry D23A/D198A/D206A): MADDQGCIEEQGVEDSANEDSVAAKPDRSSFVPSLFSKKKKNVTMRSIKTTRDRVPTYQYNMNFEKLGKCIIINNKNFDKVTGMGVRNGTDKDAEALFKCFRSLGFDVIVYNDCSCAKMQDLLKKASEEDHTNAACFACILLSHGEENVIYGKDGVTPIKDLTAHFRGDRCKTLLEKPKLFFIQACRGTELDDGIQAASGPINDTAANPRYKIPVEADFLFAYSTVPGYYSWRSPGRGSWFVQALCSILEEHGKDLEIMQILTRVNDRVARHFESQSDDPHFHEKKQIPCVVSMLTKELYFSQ
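Replicates: singlicate. Assay system: Procaspase-7 triple mutant (PC-7 D3A). Signal: 405 nm absorbance of p-nitroaniline. Times: 1 h preincubation, 2 h reaction. Buffer or medium: Zinc-free HEPES pH 7.4 with 300 mM NaCl, 0.01% Triton X-100. Also added: DEVD-pNA substrate. Benchmarks: DMSO wells as 0%, DMSO with 5 µM added PC-7 as 100%.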
procasp3 activ: activates human procaspase-3; P42574; recombinant procaspase-3 D3A, Ac-DEVD-pNA absorbance 405 nm; activation, % at 8.5 µM; 330,000 tested, 0.11% active; AID 463141;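 active means activation above the mean of all tested compounds plus 3 SD, cut at about 21% in these data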;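 further: 0% = DMSO alone and 100% = DMSO wells spiked with extra 5 µM PC-3 D3A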
Target sequence (P42574 whole entry D9A/D28A/D175A): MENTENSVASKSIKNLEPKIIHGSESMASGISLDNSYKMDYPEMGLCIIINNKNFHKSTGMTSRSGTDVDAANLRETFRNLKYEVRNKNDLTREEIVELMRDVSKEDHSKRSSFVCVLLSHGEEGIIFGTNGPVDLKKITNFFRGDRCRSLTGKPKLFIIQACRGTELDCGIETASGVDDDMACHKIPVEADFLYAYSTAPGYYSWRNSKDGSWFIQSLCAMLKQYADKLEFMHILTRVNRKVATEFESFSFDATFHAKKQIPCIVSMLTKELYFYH
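material = Procaspase-3 D3A mutant | probe or stimulus = Ac-DEVD-pNA | compound = single dose, 8.5 µM nominal compound, 0.8% DMSO | timing = 1 h preincubation, 2 h reaction | measured by = 405 nm absorbance of p-nitroaniline, reads at 0 and 120 min | benchmarks = DMSO-only low control, 5 µM PC-3 D3A high control | repeats = singlicate, each compound tested once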
Apaf-1 inh: inhibitors of human Apaf-1 apoptosome; inhibition, % at 20 µM; AID 489030; reconstituted apoptosome caspase-3 activity, DEVD-Rh110 fluorescence; O14727; 330,000 tested, 0.71% active; active means inhibition of at least 40% at 20 µM;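 further: plate controls were DMSO wells for no effect and DEVD-CHO caspase inhibitor wells for full effect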
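Medium: Hepes buffer, pH 7.5 / System: biochemical Apaf-1 apoptosome reconstitution / Measured by: Rh110 fluorescence, excitation 480 nm, emission 540 nm / Times: compound with Apaf-1, dATP, procaspase-3 30 min, then 50 min reaction, room temperature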
EBNA-1 inh: blocks EBNA-1 binding to DNA | EBNA-1 DNA binding, fluorescence polarization | inhibition, % at 14.8 µM | 300,000 tested, 0.34% active; in the data active means inhibition above about 28%
ZTA counter: ZTA (EBV) inhibition in EBNA-1 counter-screen; P03206; ZTA-DNA binding, fluorescence polarization; inhibition, % at 11 µM; 320,000 tested, 0.15% active; in the data active means inhibition above about 33%
GSTO1 counter: GSTO1 inhibition, counter-screen for RBBP9 inhibitors; recombinant GSTO1, activity-based probe fluorescence polarization; inhibition, % at 5.96 µM; P78417; 300,000 tested, 1.1% active;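 active means inhibition above the campaign mean inhibition plus 3 SD, cut at about 35% in these data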;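 further: 0% = GSTO1-1 with DMSO and 100% = wells lacking GSTO1-1 enzyme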
Apaf-1 inh conf: Apaf-1 inhibition, single-dose confirmed | shares compounds with Apaf-1 inh | inhibition, % at 20 µM | reconstituted apoptosome, caspase-3 DEVD-Rh110 fluorescence | 1,800 tested, 25% active;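 active means mean inhibition of at least 40% at 20 µM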;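 further: plate controls were DMSO wells for no effect and DEVD-CHO caspase inhibitor control wells for full effect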
Rh110 interf inh: counter-screen for Apaf-1 inhibitors: fluorescence interference; shares compounds with Apaf-1 inh; Rh110 fluorescence interference, quenched caspase reaction; activation (fluorescence interference), % at 20 µM; 1,800 tested, under 10 active;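 active means signal rise of 40% or more at 20 µM, treated as a fluorescence artifact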
Apaf1 inh interf: counter-screen for Apaf-1 inhibitors: fluorescence interference, dose response | 460 tested, under 10 active | IC50, µM | shares compounds with Apaf-1 inh | AID 588538 | fluorescence interference counterscreen, Apaf-1 assay format; call rule not given here
Numbers without * were called inactive; · = not tested or not shown. In the library only some 1.8% were active in any assay of this set; here they are far more common.

SMILES	procasp7 counter	procasp3 activ	Apaf-1 inh	EBNA-1 inh	ZTA counter	GSTO1 counter	Apaf-1 inh conf	Rh110 interf inh	others
O=c1[nH]c(C2CCN(S(=O)(=O)c3ccc(C(F)(F)F)cc3)CC2)nc2c1nnn2Cc1ccc(F)cc1	1	7	41*	10	-16	-9	30	-10
Cc1cc(C)cc(N(CCC#N)C(=O)COC(=O)Cn2[nH]c(=O)c3ccccc3c2=O)c1	14	9	11	·	·	·	·	·
CCCC[C@@H]1CNCCN1CCc1cc(C(F)(F)F)cc(C(F)(F)F)c1	-1	3	19	4	-14	1	·	·
Clc1cccc(CSc2nnc(-c3ccccn3)n2Cc2ccco2)c1	4	-5	42*	-14	-5	-8	14	1
CCOc1ccc(-c2nnc(N)s2)cc1	-1	7	-18	5	5	-2	·	·
CNC(=O)C1CC(=O)N(c2ccc(F)c(Cl)c2)C1 (configuration not stated)	5	-5	-6	7	9	2	·	·
CCOC(=O)C1CCCN(S(=O)(=O)c2ccc3c4c2CC(=O)N4CC(C)S3)C1 (configuration not stated)	-12	4	38	9	4	8	·	·
O=c1[nH]c(C2CCCN(S(=O)(=O)c3ccccc3F)C2)nc2c1nnn2Cc1ccccc1Cl (configuration not stated)	-6	-6	41*	-3	6	11	35	14
COc1ccccc1-n1c(N)c(C(=O)NCC2CCCO2)c2nc3ccccc3nc21 (configuration not stated)	-4	4	69*	4	14	15	15	7
COc1ccccc1NS(=O)(=O)c1cc2c3c(c1)CCN3C(=O)CC2	9	7	3	-20	1	16	·	·
COc1ccc(S(=O)(=O)N2CCCCC2)cc1NC(=O)c1c(F)cccc1Cl	·	·	1	·	·	·	·	·
NC(c1ccccc1)c1ccncc1 (configuration not stated)	-3	-4	-1	-4	11	7	·	·
CC(C)[C@H](NC(=O)N1CCC(Cc2ccccc2)CC1)C(=O)O	5	6	42*	3	-10	6	13	3
COc1ccc(O)c(/C=N/NC(=O)CCC(=O)Nc2cccc(C)c2)c1	7	-3	3	8	19	-3	·	·
CC(=O)c1ccc2c(c1)c(C#N)c1ccccc1[n+]2[O-]	·	·	74*	·	·	·	42*	2	Apaf1 inh interf=>100
CC(C)Oc1ccc(/C=N/NC(=O)c2ccc(N(Cc3ccccc3)S(C)(=O)=O)cc2)cc1	4	4	11	5	-1	-5	·	·
CCCCCCCCCCCCN1[C@@H](CC(=O)O)c2cc(C(F)(F)F)ccc2S1(=O)=O	-1	-1	41*	12	-7	4	26	8
COc1ccc2sc(-c3ccccc3OC)c(-c3ccc(OCCN(C)C)cc3)c2c1	-3	-4	65*	·	·	·	18	13
CC1=NN(c2ccccc2)C(=O)/C1=C/C=C/c1ccccc1	-1	-4	23	1	19	16	·	·
Cc1ccc(S(=O)(=O)N2CCC(C(=O)OCC(=O)N(C)CC(=O)Nc3ccc(F)cc3)CC2)cc1C	9	-5	52*	-5	-22	4	19	-2
COc1ccc(-c2cc(CCC(=O)N3CCN(c4cc(C)ccc4C)CC3)[nH]n2)cc1	5	4	29	·	·	·	·	·
CC(=O)C(C(C)=O)C1(O)C(=O)c2ccccc2C1=O	-7	3	86*	1	14	75*	87*	-2	Apaf1 inh interf=>100
CCC/C(=C1/c2ccccc2C(=O)N1c1ccccc1)c1cnc(OC)nc1	-10	-2	41*	·	·	·	24	2
Cc1cccc(N(Cc2ccccc2)C(=O)c2ccc(C)c(S(=O)(=O)N3CCOCC3)c2)c1	-1	-5	13	·	-18	·	·	·
COc1ccc(CNC(=O)CSc2nnc3c(n2)[nH]c2ccc(C)cc23)cc1	3	6	4	-1	-3	3	·	·
SMILES	procasp7 counter	procasp3 activ	Apaf-1 inh	EBNA-1 inh	ZTA counter	GSTO1 counter	Apaf-1 inh conf	Rh110 interf inh	others
O=C(NCc1cccs1)c1cccc(S(=O)(=O)N2CCCCC2)c1	4	7	55*	0	-2	2	15	5
O=C(NCc1cccc(Cl)c1)C1CCC(=O)N(CCCN2CCCC2=O)C1 (configuration not stated)	4	5	2	13	2	2	·	·
CCCCCc1cc(=O)oc2c(C(CCN(CC)CC)c3ccc(OC)cc3)c(OC)cc(OC)c12 (configuration not stated)	5	4	61*	-13	-4	-3	19	4
Cc1ccc(C)c(SCC(=O)Nc2ccc(C)c(S(=O)(=O)N3CCOCC3)c2)c1	-4	1	-5	·	-2	·	·	·
O=C1Cc2ccccc2C(=O)N1CCc1ccccc1	15	0	79*	4	24	25	95*	5	Apaf1 inh interf=>100
O=C(OCc1nnc(-c2ccccc2)o1)C1CC(=O)N(CCc2ccccc2)C1 (configuration not stated)	0	5	5	·	-10	·	·	·
CC(C)C[C@@H](C(=O)NC1CCN(Cc2ccccc2)CC1)N1C(=O)N2CCc3c([nH]c4ccccc34)[C@@]2(C)C1=O	-6	6	45*	0	1	-5	17	-1
